One may read the CC50 as the concentration that lowers cell viability or growth by half. The low end stands for harm at low concentration, the high end for better tolerance by the cells. Usually IC50 stands for the midpoint of a concentration-inhibition curve. Lower therefore signals higher potency.

The record followed here is ChEMBL document CHEMBL1131099, “Biologically active oligodeoxyribonucleotides. 5. 5'-End-substituted d(TGGGAG) possesses anti-human immunodeficiency virus type 1 activity by forming a G-quadruplex structure” (J Med Chem, 1998).

The test system of test [1] is MT4. The test is described as follows: Cytotoxicity was measured against MT-4 cells using MTT assay. It is filed as functional. To be noted: Homo sapiens. A general note: Tetrazolium assays rely on reduction of a dye to a coloured formazan, in cell work by metabolically active cells.
In test [2] the test system is MT4. The test is described as follows: In vitro inhibitory activity for cytopathicities induced by HIV-1III B against MT-4 cells. Type of test: functional, cell-based. To be noted: Homo sapiens. An outline of the steps:
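Exponentially growing MT-4 cells were pelleted (140g, 5 min), infected in a small volume of RPMI-1640 with 100 TCID50 HIV-1 IIIB for 1 h, washed, and plated at 2.5 × 10⁴ cells/well with serial oligonucleotide dilutions. Viability was read by MTT at day 6. IC50 was taken from dose-response curves, as the mean of duplicate or quadruplicate ± SD.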
For orientation: Cytopathic effects are the visible damage that an infection or toxin causes in cultured cells.

`COc1ccc(C(OC[C@H]2O[C@@H](n3cc(C)c(=O)[nH]c3=O)C[C@@H]2OP(=O)(O)OC[C@H]2O[C@@H](n3cnc4c(=O)[nH]c(N)nc43)C[C@@H]2OP(=O)(O)OC[C@H]2O[C@@H](n3cnc4c(=O)[nH]c(N)nc43)C[C@@H]2OP(=O)(O)OC[C@H]2O[C@@H](n3cnc4c(=O)[nH]c(N)nc43)C[C@@H]2OP(=O)(O)OC[C@H]2O[C@@H](n3cnc4c(N)ncnc43)C[C@@H]2OP(=O)(O)OC[C@H]2O[C@@H](n3cnc4c(=O)[nH]c(N)nc43)C[C@@H]2O)(c2ccccc2)c2ccc(OC)cc2)cc1` registered a cytotoxic concentration (CC50) in the test on MT4 [1] of 38 µM. Moreover, inhibition in the test on MT4 [2] was half-maximal at 1 µM (IC50).
The matching figures for `Cc1cn([C@H]2C[C@H](OP(=O)(O)OC[C@H]3O[C@@H](n4cc(C)c(=O)[nH]c4=O)C[C@@H]3OP(=O)(O)OC[C@H]3O[C@@H](n4cnc5c(=O)[nH]c(N)nc54)C[C@@H]3OP(=O)(O)OC[C@H]3O[C@@H](n4cnc5c(=O)[nH]c(N)nc54)C[C@@H]3OP(=O)(O)OC[C@H]3O[C@@H](n4cnc5c(=O)[nH]c(N)nc54)C[C@@H]3OP(=O)(O)OC[C@H]3O[C@@H](n4cnc5c(=O)[nH]c(N)nc54)C[C@@H]3O)[C@@H](COCc3ccc(OCc4ccccc4)c(OCc4ccccc4)c3)O2)c(=O)[nH]c1=O`: over 40 µM and 0.56 µM.
As for `Cc1cn([C@H]2C[C@H](OP(=O)(O)OC[C@H]3O[C@@H](n4cnc5c(=O)[nH]c(N)nc54)C[C@@H]3OP(=O)(O)OC[C@H]3O[C@@H](n4cnc5c(=O)[nH]c(N)nc54)C[C@@H]3OP(=O)(O)OC[C@H]3O[C@@H](n4cnc5c(=O)[nH]c(N)nc54)C[C@@H]3OP(=O)(O)OC[C@H]3O[C@@H](n4cnc5c(N)ncnc54)C[C@@H]3OP(=O)(O)OC[C@H]3O[C@@H](n4cnc5c(=O)[nH]c(N)nc54)C[C@@H]3O)[C@@H](COCc3ccc(-c4ccccc4)cc3)O2)c(=O)[nH]c1=O`, the CC50 in the test on MT4 [1] is over 40 µM. The compound also gave an IC50 with MT4 [2] of 2.8 µM.
The like results for `Cc1cn([C@H]2C[C@H](OP(=O)(O)OC[C@H]3O[C@@H](n4cnc5c(=O)[nH]c(N)nc54)C[C@@H]3OP(=O)(O)OC[C@H]3O[C@@H](n4cnc5c(=O)[nH]c(N)nc54)C[C@@H]3OP(=O)(O)OC[C@H]3O[C@@H](n4cnc5c(=O)[nH]c(N)nc54)C[C@@H]3OP(=O)(O)OC[C@H]3O[C@@H](n4cnc5c(N)ncnc54)C[C@@H]3OP(=O)(O)OC[C@H]3O[C@@H](n4cnc5c(=O)[nH]c(N)nc54)C[C@@H]3O)[C@@H](CO[Si](C)(C)C(C)(C)C)O2)c(=O)[nH]c1=O` were, in that order, 1.2 µM and over 40 µM.
The like results for `Cc1cn([C@H]2C[C@H](OP(=O)(O)OC[C@H]3O[C@@H](n4cnc5c(=O)[nH]c(N)nc54)C[C@@H]3OP(=O)(O)OC[C@H]3O[C@@H](n4cnc5c(=O)[nH]c(N)nc54)C[C@@H]3OP(=O)(O)OC[C@H]3O[C@@H](n4cnc5c(=O)[nH]c(N)nc54)C[C@@H]3OP(=O)(O)OC[C@H]3O[C@@H](n4cnc5c(N)ncnc54)C[C@@H]3OP(=O)(O)OC[C@H]3O[C@@H](n4cnc5c(=O)[nH]c(N)nc54)C[C@@H]3O)[C@@H](COC(c3ccccc3)c3ccccc3)O2)c(=O)[nH]c1=O` were, in that order, over 40 µM and 4.3 µM.
Compound `Cc1cn([C@H]2C[C@H](OP(=O)(O)OC[C@H]3O[C@@H](n4cnc5c(=O)[nH]c(N)nc54)C[C@@H]3OP(=O)(O)OC[C@H]3O[C@@H](n4cnc5c(=O)[nH]c(N)nc54)C[C@@H]3OP(=O)(O)OC[C@H]3O[C@@H](n4cnc5c(=O)[nH]c(N)nc54)C[C@@H]3OP(=O)(O)OC[C@H]3O[C@@H](n4cnc5c(N)ncnc54)C[C@@H]3OP(=O)(O)OC[C@H]3O[C@@H](n4cnc5c(=O)[nH]c(N)nc54)C[C@@H]3O)[C@@H](COC3(c4ccccc4)c4ccccc4-c4ccccc43)O2)c(=O)[nH]c1=O` returned a half-maximal cytotoxic concentration (CC50) in the test on MT4 [1] of over 40 µM. The IC50 in the test on MT4 [2] turned out to be 1.3 µM.
